# Reference: PMC5568800 (Investigative ophthalmology & visual science, 2009)
# Read-outs that look alike come from different tables or passages of the source.
# How the values were obtained:
# W587F X2IRBP [1] = assay: Titration monitoring quenching of tryptophan fluorescence, W587F mutant; type: binding, Xenopus
# W450F X2IRBP [2] = assay: Titration monitoring enhancement of retinol fluorescence, W450F mutant; type: binding, Xenopus
# Method in brief: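 All-trans retinol titration of the E. coli-expressed, TEV-cleaved Xenopus X2IRBP mutant, read as retinol fluorescence enhancement (ex 330 nm, em 480 nm). Nonspecific signal was subtracted using a titration into fluorescence-matched NAT solution, and the inner filter effect was corrected graphically. Three independent titrations were averaged. Kd from a nonlinear least-squares fit assuming a single type of noninteracting site.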
# [3] = molecular target: X2IRBP (second module of Xenopus IRBP), wild-type sequence; assay: Titration monitoring quenching of tryptophan; type: binding; details: read-out: Kd, Quenching, excitation 280 nm, emission 340 nm
# Method in brief: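 Purified X2IRBP (Xenopus IRBP 313–612, TEV-cleaved His-fusion, Ni plus Q Sepharose purified) was titrated with all-trans or 11-cis retinol (ethanol stocks). Protein fluorescence at 340 nm (excitation 280 nm) was normalized to maximal quenching. All-trans data were averaged over three independent titrations. Kd and N came from a nonlinear least-squares fit to a noninteracting single-site-class binding equation.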
# W587F X2IRBP [4] = assay: Titration monitoring enhancement of retinol fluorescence, W587F mutant; type: binding, Xenopus; details: read-out: Kd, Enhancement, 11-cis retinol, excitation 324 nm, emission 475 nm, Figure 7
# Method in brief: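 The W587F mutant was introduced into X2IRBP-pET30 by site-directed mutagenesis, sequence-verified, then expressed in E. coli BLR(DE3) (1 mM IPTG, 22°C, 18 h) and purified by Ni-affinity, TEV cleavage and Q Sepharose. 11-cis retinol, made by NaBH4 reduction of 11-cis retinal and HPLC-checked, was titrated in. Kd came from a nonlinear least-squares single-site-class fit.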
# [5] = molecular target: X2IRBP (second module of Xenopus IRBP), wild-type sequence; type: binding; details: read-out: Kd, Enhancement
# Method in brief: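 Purified X2IRBP (Xenopus IRBP 313–612; His-fusion, TEV-cleaved, Ni and anion-exchange purified; quantified by A280 and amino acid analysis) was titrated with all-trans or 11-cis retinol. 11-cis retinol was made by NaBH4 reduction of 11-cis retinal. For all-trans, nonspecific signal from titration into fluorescence-matched NAT was subtracted and three independent titrations were averaged. Kd came from a nonlinear least-squares single-site-class fit.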
# W450F X2IRBP [6] = assay: Titration monitoring quenching of tryptophan fluorescence, W450F mutant; type: binding, Xenopus; details: all-trans retinol, excitation 280 nm, emission 340 nm
# Method in brief: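 Intrinsic tryptophan fluorescence quenching (ex 280 nm, em 340 nm) of tag-free recombinant Xenopus X2IRBP mutants during all-trans retinol titration. Signal normalized to the maximum quenching. Runs alternated between the W450F and W587F proteins, three titrations each, and were averaged. Binding parameters from a nonlinear least-squares fit to a single-class, noninteracting-site equation.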
# W450F X2IRBP [7] = assay: Energy transfer titration, W450F mutant; type: binding, Xenopus; details: read-out: Kd, Energy Transfer, all-trans retinol, Figure 4
# Method in brief: (§1)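 Tag-free Xenopus IRBP second module (residues 313–612; His-tag cut by TEV protease), expressed in E. coli BLR(DE3) at 22°C for 18 h and purified on nickel then Q Sepharose columns. Titrated with all-trans retinol (fresh ethanol stock) and read by energy transfer (ex 280 nm, em 480 nm). Runs alternated between the two mutants, three per mutant, then averaged. Kd and N from a nonlinear least-squares fit to a single-class, noninteracting-site equation.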
# [8] = molecular target: X2IRBP (second module of Xenopus IRBP), wild-type sequence; assay: Energy transfer titration, X2IRBP of wild-type sequence; type: binding; details: read-out: Kd, Energy Transfer; all-trans retinol; excitation 280 nm, emission 480 nm; Figure 4
# Method in brief: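 X2IRBP (Xenopus IRBP residues 313–612) was expressed in E. coli BLR(DE3) as a His-tag fusion, TEV-cleaved, and purified by Ni-affinity and Q Sepharose. Concentration was set by A280 and amino acid analysis. All-trans retinol from fresh ethanol stocks was titrated in. Three independent titrations were averaged. Kd and N came from a nonlinear least-squares fit assuming a single class of noninteracting sites.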
# W587F X2IRBP [9] = assay: Energy transfer titration, W587F mutant; type: binding, Xenopus; details: read-out: Kd, Energy Transfer, all-trans retinol, Figure 4
# Method in brief: as §1
# X2IRBP = type: binding, Xenopus; details: oleic acid 0.67 to 2.66 μM; X2IRBP 1 μM; retinol fluorescence enhancement
# Method in brief: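 X2IRBP (1 μM; recombinant Xenopus, tag removed by TEV) titrated with all-trans or 11-cis retinol in the presence of oleic acid at 0.67 to 2.66 μM. Binding followed by retinol fluorescence enhancement (ex 330 nm, em 480 nm).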
# [10] = 11-cis retinol, X2IRBP of wild-type sequence, Figure 6
compound,measurement,setting,value
CC1=C(/C=C/C(C)=C/C=C\C(C)=C\CO)C(C)(C)CCC1 [11-cis retinol],Kd,"W587F X2IRBP [1]; read-out: Kd, Quenching, 11-cis retinol, excitation 280 nm, emission 340 nm, Figure 7",0.024 ± 0.01 µM
same,Kd,"W450F X2IRBP [2]; read-out: Kd, Enhancement, 11-cis retinol, excitation 324 nm, emission 475 nm, Figure 7",0.218 ± 0.062 µM
same,Kd,[3]; [10],0.042 ± 0.009 µM
same,Kd,W587F X2IRBP [4],0.132 ± 0.056 µM
same,Kd,[5]; [10],0.077 ± 0.015 µM
CC1=C(/C=C/C(C)=C/C=C/C(C)=C/CO)C(C)(C)CCC1 [all-trans retinol],Quenching of tryptophan fluorescence (result in words),W450F X2IRBP [6],No significant quenching
same,Kd,"W587F X2IRBP [1]; read-out: Kd, Quenching, all-trans retinol, titrations of Figure 4",0.05 ± 0.01 µM
same,Kd,"W450F X2IRBP [2]; read-out: Kd, Enhancement, all-trans retinol, titrations of Figure 4",0.45 ± 0.11 µM
same,Kd,"[3]; all-trans retinol, Figure 4",0.008 ± 0.003 µM
same,Kd,W450F X2IRBP [7],0.29 ± 0.08 µM
same,Kd,"[5]; all-trans retinol, excitation 330 nm, emission 480 nm, Figure 4",0.07 ± 0.02 µM
same,Kd,[8],0.033 ± 0.008 µM
same,Kd,W587F X2IRBP [9],0.1 ± 0.01 µM
CCCCCCCC/C=C\CCCCCCCC(=O)O [oleic acid],Manner of inhibition of 11-cis and all-trans retinol binding to X2IRBP,X2IRBP,noncompetitive
